According to ChEMBL document CHEMBL3797154, “Design and Synthesis of 1-((1,5-Bis(4-chlorophenyl)-2-methyl-1H-pyrrol-3-yl)methyl)-4-methylpiperazine (BM212) and N-Adamantan-2-yl-N'-((E)-3,7-dimethylocta-2,6-dienyl)ethane-1,2-diamine (SQ109) Pyrrole Hybrid Derivatives: Discovery of Potent Antitubercular Agents Effective against …” (J Med Chem, 2016):
In brackets after ≈: the same amount, converted by molar mass. Activity calls are given as the source filed them. The rule behind the calls is not given here.

Tests used:
[1] = tested on: Mycobacterium tuberculosis; experiment: Antimycobacterial activity against Mycobacterium tuberculosis mc'2-7000x assessed as inhibition of mycobacterial growth; assay type: functional
[2] = tested on: Mycobacterium tuberculosis; experiment: Antimycobacterial activity against Mycobacterium tuberculosis H37Rv ATTC 27294 assessed as inhibition of mycobacterial growth incubated for 7 days; assay type: functional
Outline: (§1)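 MIC by HT-SPOTi on Middlebrook 7H10 agar with 0.05% (v/v) glycerol and 10% (v/v) OADC in 96-well format. Compounds dissolved at 50 mg/mL (stock), two-fold serial dilutions, final 500-0.5 µg/mL. Each well spotted with 2 µL early-to-midlog culture (2x10^3 CFU), incubated at 37 °C until distinct spots in control wells. DMSO-only and isoniazid controls; triplicate.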

[3] = tested on: Mycobacterium tuberculosis; experiment: Antimycobacterial activity against Mycobacterium tuberculosis mc'2-7000x assessed as inhibition of mycobacterial growth at 500 ug/ml; assay type: functional, organism-based
[4] = Cytotoxic activity against human THP1 cells assessed as reduction in cell viability incubated for 48 hrs by […] based assay; set-up: species or system THP-1; settings: for GI50: thp-1, 48 h; for GI50 at 48 h: THP1 cells
Outline: (§2)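 RAW264.7 or THP-1 cells were grown in RPMI-1640 with 10% FBS and seeded at 10^5 cells/mL. Compound was two-fold serially diluted from a 50 mg/mL stock, with a solvent-control row. Plates were held 48 h at 37 °C in 5% CO2. Wells were washed twice with PBS, with centrifugation between washes for THP-1, then given fresh RPMI plus 0.01% […]. After overnight incubation, fluorescence was read at 560/590 nm and GIC50 derived.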

Mycolicibacterium aurum [5] = experiment: Inhibition of multidrug resistance efflux pump in Mycobacterium aurum ATCC 23366 assessed as inhibition of ethidium bromide efflux by measuring relative fluorescence units for ethidium bromide accumulation at 1/4 times MIC incubated for 60 mins by fluorimetric assay
Outline: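 Whole-cell efflux assay: early-log cells (OD600 ~0.8) adjusted to OD600 0.4, washed into PBS; 4-6x10^7 bacteria/mL with 0.4% glucose, 0.5 mg/L ethidium bromide substrate and compound at 1/4x MIC. Fluorescence ex 544/em 590 nm at 37 °C every minute for 60 min; accumulation scored 0-4 by relative fluorescence bands. Verapamil positive, PBS negative control.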

[6] = tested on: Mycolicibacterium smegmatis; experiment: Antimycobacterial activity against Mycobacterium smegmatis str. MC2 155 ATCC 700084 assessed as inhibition of mycobacterial growth incubated for 24 hrs by MABA method; assay type: functional; settings: MC2 155 ATCC 700084, 24 h
Mycolicibacterium aurum [7] = experiment: Antimycobacterial activity against Mycobacterium aurum ATCC 23366 assessed as inhibition of mycobacterial growth incubated for 4 days; assay type: functional
Outline: (§3)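 HT-SPOTi agar dilution: two-fold serial dilutions of compound were mixed into Middlebrook 7H10 agar with 0.05% glycerol and 10% OADC, giving a final range of 500–0.5 µg/mL. Each well was spotted with 2x10^3 CFU of early-to-mid-log culture. Plates were incubated at 35 or 37 °C until spots appeared in control wells. Controls were DMSO-only and isoniazid. The MIC was read, in triplicate.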

Mycolicibacterium aurum [8] = experiment: Antimycobacterial activity against Mycobacterium aurum ATCC 23366 assessed as inhibition of mycobacterial growth at 500 ug/ml incubated for 4 days; assay type: functional, organism-based; outline: as §3
[9] = Cytotoxic activity against mouse RAW264.7 cells assessed as reduction in cell viability incubated for 48 hrs by […] based assay; outline: as §2
[10] = Selectivity index, ratio of GIC50 for cytotoxicity against mouse RAW264.7 cells to MIC for Mycobacterium tuberculosis H37Rv ATTC 27294; assay type: toxicity, cell-based; settings: read-out: Selectivity Index
Outline: (§4)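 SI = GIC50 / H37Rv MIC (agar spot assay). GIC50 from cells in RPMI-1640 + 10% FBS, 37 °C, 5% CO2; 10^5 cells/mL added to two-fold compound dilutions from 50 mg/mL stock, solvent control row. 48 h exposure, washes (THP-1 centrifuged), fresh medium plus 0.01% […], overnight; fluorescence ex 560/em 590 nm.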

[11] = Selectivity index, ratio of GIC50 for cytotoxicity against human THP1 cells to MIC for Mycobacterium tuberculosis H37Rv ATTC 27294; assay type: toxicity, cell-based, THP-1; settings: read-out: Selectivity Index; outline: as §4
[12] = tested on: Mycobacterium tuberculosis; experiment: Antimicrobial activity against Mycobacterium tuberculosis; assay type: functional
[13] = tested on: Mycobacterium tuberculosis; experiment: Antimycobacterial activity against Mycobacterium tuberculosis H37Rv ATTC 27294 assessed as inhibition of mycobacterial growth at 500 ug/ml incubated for 7 days; assay type: functional, organism-based; outline: as §1

For NNC(=O)c1ccncc1 [ISONIAZID], the MIC [1] was “inactive”, the MIC ([2]; H37Rv ATTC 27294, 168 h) was 0.24 µg/mL (≈ 1.75 µM) and the “growth inhibition (GI)” value [3] was “inactive”. For the same compound, the GI50 [4] was “Not Active”.

For Cc1cc(CNOCc2ccccc2)c(C)n1-c1ccc(F)cc1, the Activity (Mycolicibacterium aurum [5]) was 4 RFU, the MIC [6] was greater than 64 µg/mL and the MIC (Mycolicibacterium aurum [7]) was “inactive”. The “growth inhibition (GI)” value (Mycolicibacterium aurum [8]) was “inactive”, the MIC [1] was greater than 64 µg/mL and the MIC ([2]; H37Rv ATTC 27294, 168 h) was greater than 125 µg/mL. The GI50 at 48 h [4] was 292 µg/mL (≈ 900 µM), the GI50 at 48 h [9] was 123 µg/mL (≈ 379 µM) and the selectivity ratio [10] was less than 1. For the same compound, the selectivity ratio [11] was less than 2.3.

Work on CC(C)=CCC/C(C)=C/CNCCNC1C2CC3CC(C2)CC1C3 (stereo not drawn) [SQ109] yielded an Activity (Mycolicibacterium aurum [5]) of 2 RFU, an MIC [12] of 0.5 µM (≈ 0.165 µg/mL) and an MIC [6] of 4 µg/mL (≈ 12.1 µM). For the same compound, the MIC (Mycolicibacterium aurum [7]; ATCC 23366, 96 h) was 7.8 µg/mL (≈ 23.6 µM), the MIC [1] was 2 µg/mL (≈ 6.05 µM) and the MIC ([2]; H37Rv ATTC 27294, 168 h) was 0.51 µg/mL (≈ 1.54 µM). For the same compound, the GI50 [4] was “Not Active”.

In the case of Cc1cc(CNOCc2ccccc2)c(C)n1-c1ccc(Cl)cc1, the Activity (Mycolicibacterium aurum [5]) was 2 RFU, the MIC [6] was greater than 64 µg/mL and the MIC (Mycolicibacterium aurum [7]) was “inactive”. The “growth inhibition (GI)” value (Mycolicibacterium aurum [8]) was “inactive”, the MIC [1] was greater than 64 µg/mL and the MIC [2] was “inactive”. For the same compound, the “growth inhibition (GI)” value [13] was “inactive”, the GI50 at 48 h [4] was 67 µg/mL (≈ 197 µM) and the GI50 at 48 h [9] was 133 µg/mL (≈ 390 µM).

With Cc1cc(/C=N\OCc2ccccc2)c(C)n1-c1ccc(F)cc1 the MIC [1] was “inactive”, the MIC ([2]; H37Rv ATTC 27294, 168 h) was 25 µg/mL (≈ 77.5 µM) and the “growth inhibition (GI)” value [3] was “inactive”.
